# From ChEMBL document CHEMBL1124108, “Antihypertensive thiadiazoles. 2. Vasodilator activity of some 2-aryl-5-guanidino-1,3,4-thiadiazoles” (1988)
# Experiments:
# Rattus norvegicus [1] = assay: Maximum percentage reduction in mean blood pressure in metacorticoid (DOCA) hypertensive rats at a standard oral dose of 100 mg/kg; IA = Inactive;Maximum percentage fall in MABP <10%; format: functional, organism-based; parameters: dose 100 mg/kg
# Procedure, shortened: (§1)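 Rats were DOCA hypertensive. For oral dosing, food was withdrawn 18 h before; rats dosed ip were not starved. The vehicle was isotonic saline. Pressure was recorded by transducer under minimal restraint: twice before dosing, then at 1, 2, 3, 5 and 22 h. MABP was taken as diastolic + one-third pulse pressure. The value is the maximum % fall from the mean of the two pretreatment readings, n = 3-5.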
# Rattus norvegicus [2] = assay: Increase in diastolic blood pressure for 0.3 ug/kg intravenous dosing of noradrenaline in pithed rats; format: functional, Artery
# Procedure, shortened: (§2)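 The pithed-rat preparation was used: male rats (200-300 g) got drug or isotonic saline ip in groups of five, 2 h beforehand (one reference agent 1 h). Doses were 50, 25 or 5 mg/kg. Rats were under halothane, cannulated, pithed and ventilated with room air. Noradrenaline (0.1-1.0 µg/kg) or angiotensin (0.03-0.3 µg/kg) was injected iv, and the increase in diastolic pressure was recorded in mmHg.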
# Rattus norvegicus [3] = assay: Increase in diastolic blood pressure for 0.3 ug/kg intravenous dosing of angiotensin in pithed rats; format: functional, Artery; procedure, shortened: as §2
# Rattus norvegicus [4] = organism: Rattus norvegicus; assay: Increase in diastolic blood pressure for 6 Htz electrical stimulation in the pithed rats; format: functional, Artery
# Procedure, shortened: (§3)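 Male rats (200-300 g) were given drug or isotonic saline ip, in groups of five, 2 h before pithing (one reference agent 1 h before). Doses were 50 or 25 mg/kg, or 5 mg/kg for the reference agent. Rats were put under halothane, tracheally cannulated, pithed through the left orbit and ventilated with room air at 50 strokes/min. After iv tubocurarine (1 mg/kg), the whole sympathetic outflow was stimulated at 1, 3 or 6 Hz (0.5 ms, 20 V, 15 s). The rise in diastolic pressure was recorded in mmHg.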
# Rattus norvegicus [5] = assay: Increase in diastolic blood pressure for 0.1 ug/kg intravenous dosing of angiotensin in pithed rats; format: functional, Artery; procedure, shortened: as §2
# Rattus norvegicus [6] = assay: Summation of percentage reductions, compared to pretreatment controls, in MABP of DOCA hypertensive rats at 1,2,3,5,8 hr after the 100 mg/kg oral dose.; format: functional
# Procedure, shortened: (§4)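 DOCA hypertensive rats (n = 5) were dosed orally. MABP (diastolic + one-third pulse pressure) was read before dosing and at 1, 2, 3, 5 and 8 h. The value is the sum of the % reductions from pretreatment control over these five time points.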
# Rattus norvegicus [7] = organism: Rattus norvegicus; assay: Increase in diastolic blood pressure for 3 Htz electrical stimulation in the pithed rats; format: functional, Artery; procedure, shortened: as §3
# Rattus norvegicus [8] = assay: Maximum percentage reduction in mean blood pressure in metacorticoid (DOCA) hypertensive rats at a standard oral dose of 100 mg/kg; format: functional; procedure, shortened: as §1
# Rattus norvegicus [9] = assay: Increase in diastolic blood pressure for 0.1 ug/kg intravenous dosing of noradrenaline in pithed rats; format: functional, Artery; procedure, shortened: as §2
# Rattus norvegicus [10] = organism: Rattus norvegicus; assay: Increase in diastolic blood pressure for 1 Htz electrical stimulation in the pithed rats; format: functional, Artery; procedure, shortened: as §3
# Rattus norvegicus [11] = assay: Increase in diastolic blood pressure for 0.03 ug/kg intravenous dosing of angiotensin in pithed rats; format: functional, Artery; procedure, shortened: as §2
# Rattus norvegicus [12] = assay: Increase in diastolic blood pressure for 1.0 ug/kg intravenous dosing of noradrenaline in pithed rats; format: functional, Artery; procedure, shortened: as §2
# Rattus norvegicus [13] = assay: Summation of percentage reductions, compared to pretreatment controls, in MABP of DOCA hypertensive rats at 1,2,3,5,8 hr after the 50 mg/kg oral dose.; format: functional; procedure, shortened: as §4
# Rattus norvegicus [14] = assay: Maximum percentage reduction in mean blood pressure in metacorticoid (DOCA) hypertensive rats at a standard oral dose of 50 mg/kg; format: functional; procedure, shortened: as §1
# Rattus norvegicus [15] = assay: Maximum percentage reduction in mean arterial blood pressure in metacorticoid (DOCA) hypertensive rats at a standard oral dose of 50 mg/kg; format: functional; procedure, shortened: as §1
# Rattus norvegicus [16] = assay: Maximum percentage reduction in mean arterial blood pressure in metacorticoid (DOCA) hypertensive rats at a standard oral dose of 100 mg/kg; format: functional; procedure, shortened: as §1
# Rattus norvegicus [17] = organism: Rattus norvegicus; assay: Increase in diastolic blood pressure at 3 Htz electrical stimulation in the pithed rats; format: functional, Artery; procedure, shortened: as §3
# Rattus norvegicus [18] = assay: Increase in diastolic blood pressure at 0.3 ug/kg intravenous dosing of noradrenaline in pithed rats; format: functional, Artery; procedure, shortened: as §2
# Rattus norvegicus [19] = assay: Increase in diastolic blood pressure at 0.1 ug/kg intravenous dosing of angiotensin in pithed rats; format: functional, Artery; procedure, shortened: as §2
# Rattus norvegicus [20] = assay: Maximum percentage reduction in mean blood pressure and heart rate in metacorticoid (DOCA) hypertensive rats at a standard intraperitoneal dose of 100 mg/kg; format: functional
# Rattus norvegicus [21] = assay: Maximum percentage reduction in mean blood pressure in metacorticoid (DOCA) hypertensive rats at a standard oral dose of 10 mg/kg; format: functional; procedure, shortened: as §1
# Rattus norvegicus [22] = assay: Increase in diastolic blood pressure at 0.1 ug/kg intravenous dosing of noradrenaline in pithed rats; format: functional, Artery; procedure, shortened: as §2
# Rattus norvegicus [23] = assay: Increase in diastolic blood pressure at 0.3 ug/kg intravenous dosing of angiotensin in pithed rats; format: functional, Artery; procedure, shortened: as §2
# Rattus norvegicus [24] = assay: Increase in diastolic blood pressure at r 0.3 ug/kg intravenous dosing of noradrenaline in pithed rats; format: functional, Artery; procedure, shortened: as §2
# Rattus norvegicus [25] = organism: Rattus norvegicus; assay: Increase in diastolic blood pressure at 1 Htz electrical stimulation in the pithed rats; format: functional, Artery; procedure, shortened: as §3
# Rattus norvegicus [26] = assay: Increase in diastolic blood pressure at 0.03 ug/kg intravenous dosing of angiotensin in pithed rats; format: functional, Artery; procedure, shortened: as §2
# Rattus norvegicus [27] = assay: Increase in diastolic blood pressure at 1.0 ug/kg intravenous dosing of noradrenaline in pithed rats; format: functional, Artery; procedure, shortened: as §2
# Rattus norvegicus [28] = organism: Rattus norvegicus; assay: Increase in diastolic blood pressure at 6 Htz electrical stimulation in the pithed rats; format: functional, Artery; procedure, shortened: as §3
structure (smiles),measurement,setting,value
Cc1ccc(-c2nnc(N=C(N)N)s2)cc1,Reduction,Rattus norvegicus [1],Not significant
COc1cccc(-c2nnc(N=C(N)N)s2)c1,Reduction,Rattus norvegicus [1],Not significant
Cc1ccccc1-c1nnc(NC(=N)N2CCCC2)s1,Reduction,Rattus norvegicus [1],Not significant
COCC/N=C(/N)Nc1nnc(-c2ccccc2C)s1.Cl,Increase in blood pressure,Rattus norvegicus [2],25 mmHg
same,Increase in blood pressure,Rattus norvegicus [3],44 mmHg
same,Increase in blood pressure,Rattus norvegicus [4],65 mmHg
same,Increase in blood pressure,Rattus norvegicus [5],28 mmHg
same,Summation MABP,Rattus norvegicus [6],157
same,Increase in blood pressure,Rattus norvegicus [7],52 mmHg
same,Reduction,Rattus norvegicus [8],37%
same,Increase in blood pressure,Rattus norvegicus [9],13 mmHg
same,Increase in blood pressure,Rattus norvegicus [10],30 mmHg
same,Increase in blood pressure,Rattus norvegicus [11],14 mmHg
same,Increase in blood pressure,Rattus norvegicus [12],45 mmHg
same,Summation MABP,Rattus norvegicus [13],113
same,Reduction,Rattus norvegicus [14],29%
CCCC/N=C(/N)Nc1nnc(-c2ccccc2C)s1.Cl,Reduction,Rattus norvegicus [15],31%
same,Reduction,Rattus norvegicus [16],39%
same,Summation MABP,Rattus norvegicus [6],159
same,Increase in blood pressure,Rattus norvegicus [17],20 mmHg
same,Increase in blood pressure,Rattus norvegicus [18],42 mmHg
same,Increase in blood pressure,Rattus norvegicus [19],23 mmHg
same,Summation MABP,Rattus norvegicus [13],126
N=C(N)Nc1nnc(-c2c(Cl)cccc2Cl)s1,Reduction,Rattus norvegicus [20],34%
Nc1cc(N2CCCCC2)nc(N)[n+]1[O-] [MINOXIDIL],Reduction,Rattus norvegicus [21],42%
Cc1ccccc1-c1nnc(NN)s1,Summation MABP,Rattus norvegicus [13],206
same,Reduction,Rattus norvegicus [14],48%
NNc1nncc2ccccc12 [HYDRALAZINE],Increase in blood pressure,Rattus norvegicus [2],15 mmHg
same,Increase in blood pressure,Rattus norvegicus [3],38 mmHg
same,Increase in blood pressure,Rattus norvegicus [4],54 mmHg
same,Increase in blood pressure,Rattus norvegicus [5],21 mmHg
same,Increase in blood pressure,Rattus norvegicus [7],42 mmHg
same,Increase in blood pressure,Rattus norvegicus [9],8 mmHg
same,Increase in blood pressure,Rattus norvegicus [10],28 mmHg
same,Increase in blood pressure,Rattus norvegicus [11],8 mmHg
same,Increase in blood pressure,Rattus norvegicus [12],28 mmHg
N=C(N)Nc1nnc(C2CCCCC2)s1,Reduction,Rattus norvegicus [1],Not significant
N=C(N)Nc1nnc(-c2ccc([N+](=O)[O-])cc2)s1,Reduction,Rattus norvegicus [1],Not significant
Cc1cccc(C)c1-c1nnc(N=C(N)N)s1,Reduction,Rattus norvegicus [1],Not significant
Cc1ccccc1-c1nnc(N(C)C2=NCCN2)s1,Reduction,Rattus norvegicus [1],Not significant
Cc1ccccc1-c1nnc(Nc2ncc[nH]2)s1.Cl,Reduction,Rattus norvegicus [16],40%
Cc1ccccc1-c1nnc(NC2=NCCN2)s1.Cl,Increase in blood pressure,Rattus norvegicus [22],10 mmHg
same,Reduction,Rattus norvegicus [15],28%
same,Increase in blood pressure,Rattus norvegicus [23],43 mmHg
same,Increase in blood pressure,Rattus norvegicus [24],21 mmHg
same,Increase in blood pressure,Rattus norvegicus [25],17 mmHg
same,Reduction,Rattus norvegicus [16],43%
same,Increase in blood pressure,Rattus norvegicus [26],15 mmHg
same,Summation MABP,Rattus norvegicus [6],194
same,Increase in blood pressure,Rattus norvegicus [17],34 mmHg
same,Increase in blood pressure,Rattus norvegicus [27],44 mmHg
same,Increase in blood pressure,Rattus norvegicus [28],45 mmHg
same,Increase in blood pressure,Rattus norvegicus [19],27 mmHg
same,Summation MABP,Rattus norvegicus [13],117
Cc1ccccc1-c1nnc(NC(=N)NC(C)(C)C)s1.Cl,Reduction,Rattus norvegicus [16],18%
Cl.N=C(N)Nc1nnc(-c2ccccc2Br)s1,Increase in blood pressure,Rattus norvegicus [2],27 mmHg
same,Increase in blood pressure,Rattus norvegicus [3],17 mmHg
same,Increase in blood pressure,Rattus norvegicus [4],38 mmHg
same,Increase in blood pressure,Rattus norvegicus [5],7 mmHg
same,Increase in blood pressure,Rattus norvegicus [7],31 mmHg
same,Reduction,Rattus norvegicus [8],41%
same,Increase in blood pressure,Rattus norvegicus [9],13 mmHg
same,Increase in blood pressure,Rattus norvegicus [10],17 mmHg
same,Increase in blood pressure,Rattus norvegicus [11],3 mmHg
same,Increase in blood pressure,Rattus norvegicus [12],50 mmHg
same,Reduction,Rattus norvegicus [14],29%
Cc1ccccc1-c1nnc(NC(=N)NC2CCC2)s1,Reduction,Rattus norvegicus [1],Not significant
Cc1ccccc1-c1nnc(N=C2N(C)CCN2C)s1,Reduction,Rattus norvegicus [1],Not significant
Cc1ccccc1-c1nnc(NC2=NCCCN2)s1.Cl,Reduction,Rattus norvegicus [16],13%
Cl.N=C(N)Nc1nnc(-c2ccc(C(F)(F)F)cc2)s1,Reduction,Rattus norvegicus [16],18%
Cc1ccccc1-c1nnc(N/C(N)=N\C(C)C)s1.Cl,Reduction,Rattus norvegicus [16],23%
